pEC50, pIC50: −log10 of the molar value. Entries after “also recorded” stand apart in the source; their conditions may differ.
What was measured:
mGluR4 [1] = conditions: cited from earlier work; for pEC50: mGluR4 PAM
mGluR1 [2] = target: T1, mGluR1 (Homo sapiens, UniProt Q13255); conditions: cited from earlier work
mGluR4 [3] = conditions: cited from earlier work
[4] = system: preclinical Parkinson's disease models; conditions: cited from earlier work
mGluR4 [5] = target: T2, mGluR4 (Homo sapiens, UniProt Q14833); test: Potentiation of an EC20 of glutamate in human mGluR4/Gqi5 CHO cells; type: cell-based; conditions: for mGluR4 PAM activity (in words): potentiation of EC20 glutamate, mGluR4/Gqi5 CHO cells; for loss in potency relative to 6: mGluR4 PAM EC50 versus re-synthesized 6
mGluR4 [6] = target: T2, mGluR4; test: Receptor activation in mGluR4/Gqi5 CHO cells in the absence of glutamate; type: cell-based; conditions: no EC20 glutamate added
mGluRs = test: Selectivity screen across the mGluRs; type: cell-based
mGluR1 [7] = target: T1, mGluR1; test: EC20 activation assay, mGluR1; type: cell-based; conditions: at 30 μM
mGluR8 = mGluR8 (Homo sapiens, UniProt O00222); test: EC20 activation assay, mGluR8; type: cell-based; conditions: at 30 μM
mGluR1 [8] = target: T1, mGluR1; test: mGluR1 antagonist activity; type: cell-based
mGluR4 [9] = target: T2, mGluR4; type: cell-based; conditions: at 30 μM compound
Method in brief: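 Human mGluR4 co-expressed with chimeric Gqi5 in CHO cells. Glutamate concentration–response curves run with and without 30 μM test compound; fold shift taken as the leftward displacement of the glutamate curve. Responses expressed as % of maximal glutamate response. Average of at least three independent determinations, each in triplicate.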

T2 sequence (Q14833 33-912): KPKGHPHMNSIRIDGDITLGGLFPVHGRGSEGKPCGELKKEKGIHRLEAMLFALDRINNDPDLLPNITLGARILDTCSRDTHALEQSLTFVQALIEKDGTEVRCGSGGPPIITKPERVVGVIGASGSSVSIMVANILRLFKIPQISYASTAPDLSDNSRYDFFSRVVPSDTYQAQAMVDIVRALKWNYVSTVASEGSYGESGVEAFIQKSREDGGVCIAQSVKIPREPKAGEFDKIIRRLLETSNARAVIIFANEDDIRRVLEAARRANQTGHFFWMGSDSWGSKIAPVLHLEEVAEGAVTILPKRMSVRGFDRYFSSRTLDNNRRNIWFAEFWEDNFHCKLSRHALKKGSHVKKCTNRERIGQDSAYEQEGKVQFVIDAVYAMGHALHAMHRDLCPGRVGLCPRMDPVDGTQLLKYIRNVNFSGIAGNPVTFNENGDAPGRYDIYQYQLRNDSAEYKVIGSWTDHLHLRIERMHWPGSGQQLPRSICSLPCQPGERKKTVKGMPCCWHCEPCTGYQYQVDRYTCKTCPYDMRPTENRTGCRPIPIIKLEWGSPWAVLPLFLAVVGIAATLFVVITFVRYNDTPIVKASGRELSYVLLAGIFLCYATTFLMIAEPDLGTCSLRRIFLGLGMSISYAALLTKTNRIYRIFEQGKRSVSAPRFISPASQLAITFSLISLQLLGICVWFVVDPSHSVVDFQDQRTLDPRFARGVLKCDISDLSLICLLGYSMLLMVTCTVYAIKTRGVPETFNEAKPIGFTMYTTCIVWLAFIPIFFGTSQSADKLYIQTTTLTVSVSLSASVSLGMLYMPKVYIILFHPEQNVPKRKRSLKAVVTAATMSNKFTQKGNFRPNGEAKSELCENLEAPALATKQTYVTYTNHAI
T1 sequence (Q13255 19-1194): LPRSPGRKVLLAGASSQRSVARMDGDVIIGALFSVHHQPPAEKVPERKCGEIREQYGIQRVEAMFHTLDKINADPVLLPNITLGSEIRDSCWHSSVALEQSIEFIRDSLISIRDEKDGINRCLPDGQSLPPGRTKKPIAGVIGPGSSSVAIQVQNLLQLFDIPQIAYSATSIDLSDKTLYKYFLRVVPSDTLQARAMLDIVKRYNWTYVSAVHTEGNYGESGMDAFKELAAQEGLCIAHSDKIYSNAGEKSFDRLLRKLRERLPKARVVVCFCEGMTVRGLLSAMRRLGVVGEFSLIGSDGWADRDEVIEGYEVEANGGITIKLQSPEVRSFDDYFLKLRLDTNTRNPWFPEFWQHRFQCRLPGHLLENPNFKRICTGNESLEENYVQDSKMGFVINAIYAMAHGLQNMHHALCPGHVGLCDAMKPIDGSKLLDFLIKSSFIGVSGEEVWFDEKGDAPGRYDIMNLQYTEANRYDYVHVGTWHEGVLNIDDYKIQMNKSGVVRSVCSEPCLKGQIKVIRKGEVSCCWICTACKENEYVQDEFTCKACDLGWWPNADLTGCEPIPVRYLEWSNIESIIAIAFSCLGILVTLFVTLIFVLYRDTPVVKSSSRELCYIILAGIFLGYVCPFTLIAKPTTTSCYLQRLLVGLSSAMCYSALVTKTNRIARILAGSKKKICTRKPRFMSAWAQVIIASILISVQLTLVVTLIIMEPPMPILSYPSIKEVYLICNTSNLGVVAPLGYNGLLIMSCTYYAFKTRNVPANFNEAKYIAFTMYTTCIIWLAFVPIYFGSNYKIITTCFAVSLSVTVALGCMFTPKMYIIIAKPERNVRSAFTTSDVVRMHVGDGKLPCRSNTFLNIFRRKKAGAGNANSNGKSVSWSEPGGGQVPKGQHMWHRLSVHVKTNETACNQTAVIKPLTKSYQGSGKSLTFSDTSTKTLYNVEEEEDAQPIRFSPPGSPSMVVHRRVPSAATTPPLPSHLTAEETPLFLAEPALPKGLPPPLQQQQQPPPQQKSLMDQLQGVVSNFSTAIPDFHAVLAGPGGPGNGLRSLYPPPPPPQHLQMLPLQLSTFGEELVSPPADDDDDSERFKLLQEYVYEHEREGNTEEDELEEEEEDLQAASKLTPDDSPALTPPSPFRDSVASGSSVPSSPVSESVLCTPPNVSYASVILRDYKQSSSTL
Sequence of mGluR8 (O00222 34-908, species assumed): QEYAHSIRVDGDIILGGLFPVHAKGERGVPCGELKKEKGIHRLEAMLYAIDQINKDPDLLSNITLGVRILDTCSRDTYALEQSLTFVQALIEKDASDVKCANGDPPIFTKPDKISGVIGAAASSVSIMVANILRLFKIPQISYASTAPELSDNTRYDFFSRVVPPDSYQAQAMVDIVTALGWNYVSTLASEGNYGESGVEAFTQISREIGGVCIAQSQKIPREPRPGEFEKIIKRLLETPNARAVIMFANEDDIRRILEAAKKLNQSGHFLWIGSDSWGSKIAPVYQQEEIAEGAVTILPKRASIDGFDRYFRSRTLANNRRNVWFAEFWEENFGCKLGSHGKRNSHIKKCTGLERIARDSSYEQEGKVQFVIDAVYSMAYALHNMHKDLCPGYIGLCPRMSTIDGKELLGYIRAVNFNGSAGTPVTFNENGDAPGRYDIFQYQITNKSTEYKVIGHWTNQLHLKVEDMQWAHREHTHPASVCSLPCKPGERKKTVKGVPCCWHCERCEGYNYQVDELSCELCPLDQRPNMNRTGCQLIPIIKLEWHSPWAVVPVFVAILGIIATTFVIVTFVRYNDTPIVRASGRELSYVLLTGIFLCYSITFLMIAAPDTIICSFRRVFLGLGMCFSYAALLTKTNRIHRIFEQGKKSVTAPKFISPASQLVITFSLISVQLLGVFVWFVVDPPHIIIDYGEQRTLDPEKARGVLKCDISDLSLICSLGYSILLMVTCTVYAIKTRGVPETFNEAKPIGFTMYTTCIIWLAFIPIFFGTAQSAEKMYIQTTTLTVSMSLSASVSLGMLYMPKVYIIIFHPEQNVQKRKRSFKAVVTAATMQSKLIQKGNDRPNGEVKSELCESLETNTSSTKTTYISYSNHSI

Structure (SMILES): Cc1ccc(-n2ncc3c(N4CCCC(C)C4)ncnc32)c(C)c1 (stereo not shown) [Compound 4]
- fold shift of the glutamate response (mGluR4 [1]): 11.8 fold
- pEC50 (mGluR4 [1]): 5.30
- mGluR1 antagonist activity (in words) (mGluR1 [2]): significant mGluR1 antagonist activity
- pIC50 (mGluR1 [2]; read-out: IC50 (full antagonist of mGluR1)): 5.59

Structure (SMILES): O=C(O)[C@H]1CCCC[C@H]1C(=O)Nc1cc(Cl)cc(Cl)c1 [Compound 5]
- pEC50 (mGluR4 [1]): 6.12
- allosteric agonist activity (mGluR4 [3]): significant allosteric agonist activity
- efficacy in preclinical Parkinson's disease models [4]: displayed efficacy in preclinical Parkinson’s disease models

Structure (SMILES): Cc1nc2ccccc2nc1N/N=C/c1ccc(O)cc1 [Compound 6, (E)-4-((2-(3-methylquinoxalin-2-yl)hydrazono)methyl) phenol]
- pEC50 (mGluR4 [5]): 6.19
- mGluR4 PAM activity (in words) (mGluR4 [5]): Concentration-dependent potentiation
- effect on mGluR4 in the absence of glutamate (mGluR4 [6]): no effect; also recorded: do not elicit receptor activation
- antagonism of mGluRs (mGluRs; EC80 assay): not an antagonist of any mGluR
- selectivity across the mGluRs (mGluRs; activation (EC20 glutamate potentiation) and inhibition (depression of EC80) assays): highly selective for mGluR4
- activation of mGluR1 (mGluR1 [7]): moderate activation
- activation of mGluR8 (mGluR8): moderate activation
- mGluR1 antagonist activity (mGluR1 [8]): devoid of mGluR1 antagonist activity; also recorded: did not exhibit mGluR1 antagonist activity

Structure (SMILES): Cc1ccc(N2C(=O)c3ccccc3NC2C(C)c2ccccc2)cc1 (stereo not shown) [Compound 7]
- pEC50 (mGluR4 [5]): 5.74
- fold shift of the glutamate response curve (leftward) (mGluR4 [9]): 2.7 fold

Structure (SMILES): Cc1nc2ccccc2nc1N/N=C/c1cccc(O)c1 [Compound 12a]
- loss in potency relative to 6 (mGluR4 [5]): > 3 fold

Structure (SMILES): Cc1nc2ccccc2nc1N/N=C/c1ccccc1O [Compound 12b]
- loss in potency relative to 6 (mGluR4 [5]): > 6 fold

Structure (SMILES): Cc1nc2ccccc2nc1N/N=C/c1ccc(F)cc1 [Compound 12c]
- mGluR4 PAM activity (in words) (mGluR4 [5]): afforded mGluR4 PAM activity

Structure (SMILES): Cc1nc2ccccc2nc1N/N=C/c1ccccc1 [Compound 12d]
- mGluR4 PAM activity (in words) (mGluR4 [5]): afforded mGluR4 PAM activity

Structure (SMILES): O=C(Nc1ccccc1)[C@]12C[C@H]1/C(=N\O)c1ccccc1O2 [PHCCC, N-phenyl-7-(hydroxyimino) cyclopropa(b)chromen-1a-carboxamide]
- mGluR1 antagonist activity (in words) (mGluR1 [2]): significant mGluR1 antagonist activity

Reference: article PMC3787871 (Bioorganic & medicinal chemistry letters, 2008)
